Results from article PMC6370461 (ACS chemical biology, 2018).

Key:
Human DJ-1 [1] = target: T1, Human DJ-1 (Homo sapiens, UniProt Q99497); assay: Thermal stability of DJ-1 by DSF; format: binding; conditions: DJ-1 10 μM, compound 50 μM
T1 sequence (Q99497 1-189): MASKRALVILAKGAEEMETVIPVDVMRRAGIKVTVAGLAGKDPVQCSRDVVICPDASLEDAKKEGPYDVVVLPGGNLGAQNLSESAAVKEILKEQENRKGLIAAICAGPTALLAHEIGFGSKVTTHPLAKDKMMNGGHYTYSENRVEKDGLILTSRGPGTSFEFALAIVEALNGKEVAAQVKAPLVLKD
Summary of the method: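 Tag-free DJ-1 (10 μM) with compound (50 μM) in PBS, 0.01% Tween 20 and 2.5% DMSO, with SYPRO Orange dye (excitation 470 nm, emission 570 nm). Samples were heated from 30 to 85 °C at 2 °C/min. TM was taken from the inflection point of the derivative unfolding curve and compared with unbound protein.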

DJ-1 in HEK293 cells = assay: Glyoxalase/deglycase activity in cells: CML-modified proteins by western blot; format: cell-based, human; conditions: glyoxal 2 mM
Summary of the method: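 HEK293 cells (2×10^5 per 6 cm dish) were cultured 3 days in DMEM with 10% FBS, then starved 20 h in 1% FBS. Treatment was 3 h in DMEM with 1% FBS, 0.2% DMSO and compound, with or without glyoxal (2 mM). Lysates underwent SDS-PAGE, nitrocellulose transfer and immunoblotting for carboxymethyl lysine, DJ-1 and β-actin, detected with HRP secondaries.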

Human DJ-1 [2] = target: T1, Human DJ-1; assay: Binding affinity and thermodynamics by ITC
Summary of the method: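 Recombinant human DJ-1 (E. coli-expressed) dialysed into PBS to remove DTT; compounds in the same PBS with 5% DMSO. Titrations at 25 °C with protein in the cell and compound in the syringe: DJ-1 20 μM against compound 200 μM (muteins: protein 100 μM, compound 1 mM). Isotherms fitted to a one-site binding model.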

DJ-1 in HeLa cells [3] = target: T2, DJ-1 in HeLa cells (Homo sapiens, UniProt Q99497); assay: CML-modified protein by western blot in HeLa cells; format: cell-based; conditions: highest concentration employed
T2 sequence (Q99497 1-189): T1 sequence (Q99497 1-189)
Summary of the method: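 HeLa cells (1.5×10^5 per well) were grown 24 h in DMEM with 10% FBS, starved 20 h in 0.5% FBS, then exposed 3 h to compound in 0.5% FBS with 0.2% DMSO. DJ-1 knockout HeLa cells were also used. RIPA lysates went to SDS-PAGE and nitrocellulose. The anti-CML blot was read by HRP chemiluminescence; DJ-1 and β-actin were detected by Cy5 fluorescence.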

DJ-1 in HeLa cells [4] = target: T2, DJ-1 in HeLa cells; assay: Cellular thermal shift assay; format: cell-based; conditions: thermal treatment at 63 °C
Human DJ-1 [5] = target: T1, Human DJ-1; assay: In vitro glyoxalase activity assay with phenylglyoxal as substrate; format: biochemical
Summary of the method: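 Recombinant DJ-1 0.5 μM with phenylglyoxal 2 μM in 100 mM potassium phosphate pH 7.0, 1% DMSO; compound 1.0 nM–30 μM. Initial velocities were taken from the loss of absorbance at 250 nm. Activity was expressed as the velocity ratio with versus without inhibitor, and sigmoidal fits gave the inhibition constant.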

- ΔTM, thermal stabilization with respect to the unbound protein (Human DJ-1 [1]): 1.8 °C
- Kd (Human DJ-1 [2]): 3.2 ± 0.1 µM
- enthalpic efficiency (EE) (Human DJ-1 [2]): 1.1 kcal/mol
- ΔH of binding (Human DJ-1 [2]; ITC, 25 °C): -11.6 ± 0.1 kcal/mol
- −TΔS of binding (Human DJ-1 [2]; ITC, 25 °C): 4.1 kcal/mol
- intensity of a protein modified with CML (DJ-1 in HeLa cells [3]): clearly increases
- stabilization of the soluble form of DJ-1 in cells (DJ-1 in HeLa cells [4]): concentration-dependent stabilization
- IC50 (Human DJ-1 [5]): 13 µM
SMILES: O=C1Nc2ccccc2C1=O [compound 1, 1H-indole-2,3-dione]
- intensity of bands of proteins modified with CML compared with DMSO control (DJ-1 in HEK293 cells): increased significantly
